The values that follow come from ChEMBL document CHEMBL1124690, “Synthesis and antitumor activity of fused tetracyclic quinoline derivatives. 1” (J Med Chem, 1989).

In assay [1] the test system is P388. Nature of the assay: Median survival time per control mice with leukemia P388 at 100 mg/kg dose injected intraperitoneally. Type of assay: functional, Mus musculus. The note with it: route intraperitoneal. Put shortly: (§1)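 CD2F1 mice (six per group) implanted ip with 10⁶ P388 leukemia cells. Drug dissolved in 0.9% NaCl with a drop of Tween 80, given ip once daily on days 1 and 5. % T/C = median survival time treated/control × 100.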

Assay [2] has as its system P388. The experiment in a line: Median survival time per control mice with leukemia P388 at 400 mg/kg dose injected intraperitoneally. Type of assay: functional, Mus musculus. The note with it: route intraperitoneal. In outline: as §1
The test system of assay [3] is P388. Nature of the assay: Median survival time per control mice with leukemia P388 at 25 mg/kg dose injected intraperitoneally. In kind it is functional, Mus musculus. The note with it: route intraperitoneal. Put shortly: as §1
Assay [4] deals with B16. Nature of the assay: Median survival time per control animal with B16 cells at 25 mg/kg dose injected intraperitoneally on day 1,5,8. Type of assay: functional, Mus musculus. The note with it: route intraperitoneal. Put shortly:
(§2)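 Female-unspecified B6D2F1 mice inoculated ip with 0.5 mL of 10% homogenate (Hank's saline) of subcutaneous B16 melanoma. Drug given ip on days 1, 5 and 8. % T/C = median survival time of treated over control group.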

The nature of assay [5]: Percent fluorescence of the ethidium bromide-DNA complex. Put shortly: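 Ethidium displacement: ethidium bromide 3 µM and calf thymus DNA 20 µM in Hepes 2 mM, EDTA 10 µM, NaCl 9.4 mM, pH 7.0; drug 10 µM. Excitation 564 nm filter, emission 595 nm. Fluorescence with drug as % of drug-free control; mean ± SE of three experiments.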
Assay [6] can be described thus: Inhibition of KB cell growth in vitro. In kind it is functional, cell-based. Conditions: Homo sapiens. Put shortly: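 KB clonal cells in Eagle's MEM with 10% calf serum, 37 °C, 5% CO2; seeded 2100 cells/cm², medium changed at 24 h, then graded drug 0.3–100 µg/mL for 48 h, duplicate dishes per concentration. Cells trypsinized and counted by Coulter counter; IC50 from log concentration vs growth rate (% of control).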

The nature of assay [7]: Median survival time per control animal with colon 38 carcinoma cells at 35 mg/kg dose injected intraperitoneally on day 1,8,15,22. Type of assay: functional, Mus musculus. Conditions: route intraperitoneal. Put shortly: (§3)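 Colon 38 inoculated sc as a 1 × 1 × 1 mm³ fragment into B6D2F1 mice; drug dosed ip on days 1, 8, 15 and 22. Result expressed as % T/C of median survival time, treated versus control.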

Assay [8] concerns B16. The experiment in a line: Median survival time per control animal with B16 cells at 6.3 mg/kg dose injected intraperitoneally on day 1,5,8. In kind it is functional, Mus musculus. Conditions: route intraperitoneal. Put shortly:
as §2

Assay [9] deals with P388. Nature of the assay: Median survival time per control mice with leukemia P388 at 200 mg/kg dose injected intraperitoneally. Conditions: route intraperitoneal. In kind it is functional, Mus musculus. Put shortly:
as §1

The nature of assay [10]: Median survival time per control animal with colon 38 carcinoma cells at 12.5 mg/kg dose injected intraperitoneally on day 1,8,15,22. Type of assay: functional, Mus musculus. Conditions: route intraperitoneal. Put shortly: as §3
Assay [11] has as its system M5076. The experiment in a line: Median survival time per control animal with M5076 cells at 3.1 mg/kg dose injected intraperitoneally on day 1,5,9. Type of assay: functional, Mus musculus. The note with it: route intraperitoneal. In outline: (§4)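 B6D2F1 mice inoculated ip with 10⁶ M5076 fibrosarcoma cells; drug given ip on days 1, 5 and 9. Activity read as % T/C, ratio of median survival time of treated to control group.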

Assay [12] relates to P388. The experiment in a line: Median survival time per control mice with leukemia P388 at 12.5 mg/kg dose injected intraperitoneally. In kind it is functional, Mus musculus. The note with it: route intraperitoneal. In outline:
as §1

Assay [13] relates to B16. The experiment in a line: Median survival time per control animal with B16 cells at 12.5 mg/kg dose injected intraperitoneally on day 1,5,8. Type of assay: functional, Mus musculus. The note with it: route intraperitoneal. Put shortly:
as §2

Assay [14] is described as follows: Median survival time per control animal with colon 38 carcinoma cells at 25 mg/kg dose injected intraperitoneally on day 1,8,15,22. Type of assay: functional, Mus musculus. The note with it: route intraperitoneal. In outline: as §3
The subject of assay [15] is P388. Nature of the assay: Median survival time per control mice with leukemia P388 at 50 mg/kg dose injected intraperitoneally. Type of assay: functional, Mus musculus. Conditions: route intraperitoneal. In outline: as §1
Assay [16] deals with M5076. Nature of the assay: Median survival time per control animal with M5076 cells at 6.3 mg/kg dose injected intraperitoneally on day 1,5,9. Type of assay: functional, Mus musculus. The note with it: route intraperitoneal. Put shortly:
as §4

The test system of assay [17] is DNA topoisomerase II (Bos taurus). The experiment in a line: Activity of the topoisomerase II dependent DNA cleavage; Active.
In assay [18] the test system is M5076. The experiment in a line: Median survival time per control animal with M5076 cells at 25 mg/kg dose injected intraperitoneally on day 1,5,9. The note with it: route intraperitoneal. Type of assay: functional, Mus musculus. In outline:
as §4

Assay [19] deals with M5076. The experiment in a line: Median survival time per control animal with M5076 cells at 50 mg/kg dose injected intraperitoneally on day 1,5,9. In kind it is functional, Mus musculus. Conditions: route intraperitoneal. In outline: as §4
Assay [20] is described as follows: Median survival time per control animal with colon 38 carcinoma cells at 6.3 mg/kg dose injected intraperitoneally on day 1,8,15,22. In kind it is functional, Mus musculus. Conditions: route intraperitoneal. In outline:
as §3

Assay [21] deals with M5076. Nature of the assay: Median survival time per control animal with M5076 cells at 12.5 mg/kg dose injected intraperitoneally on day 1,5,9. In kind it is functional, Mus musculus. Conditions: route intraperitoneal. In outline:
as §4

For assay [22], the system named is P388. The experiment in a line: Median survival time per control mice with leukemia P388 at 400 mg/kg dose injected a dose of 400 mg/kg. In kind it is functional, organism-based. Conditions: Mus musculus. In outline: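 CD2F1 mice (six per group) given 10⁶ P388 cells ip; drug in 0.9% NaCl with a drop of Tween 80, ip on days 1 and 5. Activity as % T/C of median survival time, treated vs control.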

Assay [23] deals with DNA topoisomerase II (Bos taurus). Nature of the assay: Activity of the topoisomerase II dependent DNA cleavage; Inactive.
Assay [24] deals with DNA topoisomerase 1 (Bos taurus). The experiment in a line: Unwinding of DNA observed in a reaction mixture containing PBR322 DNA dimer, calf thymus DNA topoisomerase I, and the drug; ++ = unwinding was observed at 25 ug/mL.
The test system of assay [25] is P388. The experiment in a line: Median survival time per control mice with leukemia P388 at 20 mg/kg dose injected intraperitoneally. Conditions: route intraperitoneal. In kind it is functional, Mus musculus. Put shortly: as §1
Assay [26] has as its system P388. Nature of the assay: Median survival time per control mice with leukemia P388 at 40 mg/kg dose injected intraperitoneally. Type of assay: functional, Mus musculus. The note with it: route intraperitoneal. Put shortly:
as §1

Assay [27] concerns P388. The experiment in a line: Median survival time per control mice with leukemia P388 at 10 mg/kg dose injected intraperitoneally. In kind it is functional, Mus musculus. The note with it: route intraperitoneal. In outline:
as §1

The test system of assay [28] is DNA topoisomerase 1 (Bos taurus). Nature of the assay: Unwinding of DNA observed in a reaction mixture containing PBR322 DNA dimer, calf thymus DNA topoisomerase I, and the drug; + = unwinding was observed at 100 ug/mL.
Assay [29] relates to DNA topoisomerase II (Bos taurus). The experiment in a line: Activity of the topoisomerase II dependent DNA cleavage; (-) = Inactive.

Values after ≈ are worked out from the molar mass of the structure shown. Active and inactive are the calls of the source. The rule behind the calls is not given here.

In the case of `COc1cc(NS(C)(=O)=O)ccc1Nc1c2c(nc3ccccc13)-c1ccccc1C2`, the T/C (as a rule, the ratio of treated to control) with P388 [1] was found to be 80%; with P388 [2], 0%; in the assay with P388 [3] it was 217%; with B16 [4], 211%; in assay [7] it was 150%; in the assay with B16 [8], 184%. Moreover, the T/C in the assay with P388 [9] is 60%; in assay [10], 133%; in the assay with M5076 [11] it was 193%; in the assay on P388 [12] it was 166%; in the assay on B16 [13] it was 223%; in assay [14] it was 138%. In addition, the T/C amounted to 240% in the assay on P388 [15]; 158% with M5076 [16]; 111% with M5076 [18]; 92% with M5076 [19]; 111% in assay [20]; 184% with M5076 [21]. This compound displayed a Fluoroscence in [5] of 67.6%. Further, the IC50 (in general, the concentration that gives 50% inhibition) in [6] was less than 0.3 µg/mL. Also, in assay [17], the outcome was Active.
As for `COc1cc(NS(C)(=O)=O)ccc1Nc1c2c(nc3ccccc13)CCN(C)C2`, the Fluoroscence in assay [5] is 104%. Besides, the half-inhibitory concentration (IC50) in [6] is greater than 100 µg/mL. For the same compound, the T/C result with P388 [22] was “inactive”.
For the compound `COc1cc(NS(C)(=O)=O)ccc1Nc1c2c(nc3ccccc13)CCSC2`, the Fluoroscence in assay [5] is 106%. The IC50 in [6] stood at 46 µg/mL (≈ 111 µM). Moreover, the T/C result in the assay on P388 [22] is “inactive”.
The compound `CN(C)CCCNc1c2c(nc3ccccc13)CCCC2` displayed a Fluoroscence in [5] of 82%. In assay [6], the half-inhibitory concentration (IC50) worked out at 1.3 µg/mL (≈ 4.59 µM). In addition, the T/C result with P388 [22] is “inactive”.
With `CN(C)CCCNc1c2c(nc3ccccc13)CCN(C)C2`, 14 µg/mL (≈ 46.9 µM) corresponded to half-maximal inhibition in assay [6] (IC50). In addition, in the assay with P388 [22], the T/C result is “inactive”.
With `COc1cc(NS(C)(=O)=O)ccc1Nc1c2c(nc3ccccc13)CCCC2`, the Fluoroscence in assay [5] came to 93.3%. This compound also had a half-maximal inhibitory concentration (IC50) in assay [6] of 41 µg/mL (≈ 103 µM). For the same compound, the T/C entry in the assay with P388 [22] is “inactive”. Also, in [23], the outcome was inactive.
As to `COc1cc(NS(C)(=O)=O)ccc1Nc1c2ccccc2nc2c1sc1ccccc12`, the T/C with P388 [1] turned out to be 166%; in the assay with P388 [2], 252%; in the assay on P388 [3], 170%; with P388 [9] it was 238%; with P388 [12], 138%; with P388 [15] it was 170%. In [5], this compound registered a Fluoroscence of 79.3%. In [6], this compound returned an IC50 of less than 0.3 µg/mL. For the same compound, in assay [24], the Unwinding entry is given as “unwinding was observed at 25 ug/mL”. The outcome in assay [17] was Active.
In turn, `COc1cc(NS(C)(=O)=O)ccc1Nc1c2ccccc2nc2c3ccccc3n(C)c12` yielded a Fluoroscence in [5] of 93.6%. The same compound came in with an IC50 in assay [6] of 3.6 µg/mL (≈ 8.06 µM). Besides, the T/C result in the assay with P388 [22] was “inactive”.
Consider `COc1cc(NS(C)(=O)=O)ccc1Nc1c2ccccc2nc2ccccc12` [AMSACRINE], for which the T/C in the assay with P388 [25] is given as 198%; in the assay on P388 [26], 223%; in the assay with P388 [27] it was 174%. The compound further had a Fluoroscence in assay [5] of 63.7%. This compound displayed an IC50 in [6] of less than 0.3 µg/mL.
In turn, `COc1cc(NS(C)(=O)=O)ccc1Nc1c2c(nc3ccccc13)-c1ccccc1C2C` (centres undefined) yielded a Fluoroscence in assay [5] of 95.3%. Besides, the half-inhibitory concentration (IC50) in assay [6] came out at 15 µg/mL (≈ 33.7 µM). In addition, in the assay on P388 [22], the T/C result is “inactive”. The result in assay [23] was inactive.
In the case of `COc1cc(NS(C)(=O)=O)ccc1Nc1c2ccccc2nc2c1oc1ccccc12`, the T/C is reported as 138% with P388 [1]; 248% in the assay with P388 [2]; 125% in the assay on P388 [3]; 168% in the assay with P388 [9]; 117% in the assay on P388 [12]; 159% in the assay with P388 [15]. For the same compound, the Fluoroscence in assay [5] was 81.4%. In assay [6], the IC50 is less than 0.3 µg/mL. The Unwinding entry in assay [28] is reported as “unwinding was observed at 100 ug/mL”. The outcome in assay [17] was Active.
Consider `CN(C)CCCNc1c2c(nc3ccccc13)-c1ccccc1C2`, for which the T/C with P388 [3] is listed as 88%; in the assay on P388 [12], 110%; with P388 [15] it was 101%. Further, the Fluoroscence in assay [5] was found to be 5.45%. The half-maximal inhibitory concentration (IC50) in assay [6] was less than 0.3 µg/mL. Besides, in assay [29], the outcome was inactive.
